According to PMC3040456 (Current Chemical Genomics, 2010):
Like-named read-outs stand apart in the source and are kept apart here.

Assays:
[1] = system: GLA; conditions: cited from earlier work
[2] = molecular target: T1, α-Galactosidase A from green coffee beans (Coffea arabica, UniProt Q42656); experiment: GLA enzyme kinetics assay; format: biochemical
[3] = molecular target: T1, α-Galactosidase A from green coffee beans; experiment: GLA enzyme assay with 4MU-α-Gala, purified enzyme from green coffee beans; format: biochemical; conditions: for selectivity for GLA over GC (words): GLA vs GC; for inhibitory activity against GLA in qHTS and confirmation: bioactive 6,160 compound set; for IC50: read-out: IC50 for GLA, coffee bean GLA 1 nM, 40 μM 4MU-α-Gala, pH 5.9
[4] = molecular target: T2, human recombinant glucocerebrosidase (GC) (Homo sapiens, UniProt P04062, R534H); experiment: glucocerebrosidase; format: biochemical
T2 sequence (P04062 40-536 R534H): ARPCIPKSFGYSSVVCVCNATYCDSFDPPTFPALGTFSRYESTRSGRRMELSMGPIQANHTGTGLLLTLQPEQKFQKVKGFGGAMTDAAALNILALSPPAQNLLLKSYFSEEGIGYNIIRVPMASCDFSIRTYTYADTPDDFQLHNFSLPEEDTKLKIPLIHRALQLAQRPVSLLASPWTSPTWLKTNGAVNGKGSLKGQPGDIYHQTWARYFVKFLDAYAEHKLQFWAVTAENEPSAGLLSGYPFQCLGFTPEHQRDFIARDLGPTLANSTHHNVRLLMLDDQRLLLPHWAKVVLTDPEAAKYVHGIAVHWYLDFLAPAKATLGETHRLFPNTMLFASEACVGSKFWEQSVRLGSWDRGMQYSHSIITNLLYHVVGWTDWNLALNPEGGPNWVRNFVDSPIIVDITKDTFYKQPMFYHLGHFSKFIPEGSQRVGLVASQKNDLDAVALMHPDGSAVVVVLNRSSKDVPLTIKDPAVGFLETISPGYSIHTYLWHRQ
Summary of the method: (§1)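 Enzyme (2 μl), then 23 nl test compound in DMSO, then 1 μl 4MU substrate; 30 min at 21 °C, NaOH/glycine stop (pH 11.6), fluorescence at ex 365/em 440 nm. Enzymes stored in 30% glycerol at -80°C. GC: clinical imiglucerase, 1.9 nM, 800 μM 4MU-β-Glc, citrate/phosphate pH 5.9. GAA: 8 nM, 160 μM 4MU-α-glc, same buffer titrated to pH 5.0.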

[5] = system: rice α-glucosidase (GAA); experiment: α-glucosidase; format: biochemical; conditions: enzyme 8 nM, substrate 160 μM
Summary of the method: as §1

[6] = molecular target: T3, GLA in human spleen homogenate (Homo sapiens, UniProt P06280); experiment: qHTS with GLA in human spleen homogenate; format: biochemical; conditions: human spleen homogenate screen
T3 sequence (P06280 32-429): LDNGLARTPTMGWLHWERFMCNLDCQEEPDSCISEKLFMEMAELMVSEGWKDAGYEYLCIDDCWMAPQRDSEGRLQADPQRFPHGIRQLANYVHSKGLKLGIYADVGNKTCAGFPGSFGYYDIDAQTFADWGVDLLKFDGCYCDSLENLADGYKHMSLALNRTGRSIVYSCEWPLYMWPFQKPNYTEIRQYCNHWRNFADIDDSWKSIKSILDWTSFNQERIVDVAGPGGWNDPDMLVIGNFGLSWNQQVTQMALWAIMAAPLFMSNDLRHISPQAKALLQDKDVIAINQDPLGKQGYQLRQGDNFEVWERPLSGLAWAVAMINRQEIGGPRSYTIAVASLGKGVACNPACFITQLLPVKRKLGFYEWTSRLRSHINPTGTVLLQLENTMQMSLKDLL

[7] = molecular target: T4, human recombinant GLA (Homo sapiens, UniProt P06280); experiment: qHTS with human recombinant GLA; format: biochemical; conditions: human recombinant GLA screen
T4 sequence (P06280 32-429): T3 sequence (P06280 32-429)

[8] = read-out: IC50 for GC, enzyme 1.9 nM, substrate 800 μM

T1 sequence (Q42656 16-378): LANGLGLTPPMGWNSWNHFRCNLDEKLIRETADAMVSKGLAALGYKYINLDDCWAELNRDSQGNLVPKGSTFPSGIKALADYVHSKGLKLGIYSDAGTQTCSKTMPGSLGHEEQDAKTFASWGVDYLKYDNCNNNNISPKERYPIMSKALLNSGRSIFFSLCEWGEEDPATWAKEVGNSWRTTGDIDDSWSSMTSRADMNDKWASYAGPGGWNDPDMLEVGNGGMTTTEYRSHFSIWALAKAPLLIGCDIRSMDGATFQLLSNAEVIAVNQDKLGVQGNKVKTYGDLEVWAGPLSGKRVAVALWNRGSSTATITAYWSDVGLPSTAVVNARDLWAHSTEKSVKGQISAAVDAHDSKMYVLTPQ

Cc1cc(=O)oc2cc(O[C@H]3O[C@H](CO)[C@H](O)[C@H](O)[C@H]3O)ccc12 [4MU-α-Gala, 4-methylumbelliferyl-α-D-galactopyranoside]
Km ([1]; same substrate, pH 6.5): 239 µM | Km ([2]; pH 4.5): 102 µM | Vmax ([2]; pH 4.5): 2.76 pmol/min | Km ([2]; pH 5.9, 1 nM enzyme): 144 µM | Vmax ([2]; pH 5.9, 1 nM enzyme): 5.74 pmol/min

C[C@H](CCC(=O)NCCS(=O)(=O)O)[C@H]1CC[C@H]2[C@@H]3[C@H](O)C[C@@H]4C[C@H](O)CC[C@]4(C)[C@H]3C[C@H](O)[C@]12C [sodium taurocholate]
effect on GLA activity ([3]; titration 0.15 to 40 mM): decreased the GLA activity

CC(=O)[O][Hg][c]1ccccc1 [phenylmercuric acetate]
IC50 [4, 8]: 82 nM | inhibition of GAA [5]: did not inhibit GAA | selectivity for GLA over GC (words) [3]: not selective for GLA | selectivity for GLA over GC (words) ([3]; listed as Phenylmercuric acetate): significantly more potent against GC than GLA | inhibitory activity against GLA in qHTS and confirmation [3]: relatively high inhibitory activity | IC50 [3]: 7420 nM

O=C([O-])c1ccccc1-c1c2cc(Br)c(=O)cc-2oc2[c]([Hg+])c([O-])c(Br)cc12.[Na+].[Na+].[OH-] [merbromin]
IC50 [4, 8]: 630 nM | inhibition of GAA [5]: slightly inhibited GAA | selectivity for GLA over GC (words) [3]: not selective for GLA | selectivity for GLA over GC (words) ([3]; listed as Merbromin): more potent against GC than GLA | inhibitory activity against GLA in qHTS and confirmation [3]: relatively high inhibitory activity | IC50 [3]: 1380 nM

Cc1c(OCC(F)(F)F)ccnc1C[S+]([O-])c1nc2ccccc2[nH]1 (stereo not drawn) [lansoprazole]
activity with the human enzyme [6]: not active | IC50 [4]: 122000 nM | Ki [2]: 5500 nM | type of inhibition ([2]; Lineweaver-burk plot): mixed type of inhibition | inhibition of GAA [5]: did not inhibit GAA | selectivity for GLA over GC (words) [3]: showed selectivity for GLA over GC | inhibitory activity against GLA in qHTS and confirmation [3]: relatively high inhibitory activity | activity with the human enzyme [7]: not active

OC[C@H]1NC[C@H](O)[C@@H](O)[C@H]1O [DGJ, 1-deoxygalactonojirimycin]
IC50 ([1]; read-out: reported IC50 value): 3 nM
